Experimental data taken from ChEMBL document CHEMBL1123228, “Enantiomers of 3-(3,4-dihydroxyphenyl)- and 3-(3-hydroxyphenyl)-N-n-propylpiperidine: central pre- and postsynaptic dopaminergic effects and pharmacokinetics” (J Med Chem, 1986).

Legend:
[1] = Michaelis-Menten constant was measured against adenylate cyclase stimulation of cAMP formation in striatal homogenates; assay type: ADME, tissue-based; details: tissue homogenate
[2] = tested on: Rattus norvegicus; test: Presynaptic activity at the level of DA metabolism was determined at dose 45 umol/kg on striatal level of DOPAC; assay type: functional
Outline: (§1)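 Female Wistar rats given 45 μmol/kg sc; striatal DOPAC and HVA measured by HPLC with electrochemical detection, compared with saline controls by Student's t test.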

[3] = tested on: Rattus norvegicus; test: Presynaptic activity at the level of DA metabolism was determined at dose 45 umol/kg on striatal level of HVA; assay type: functional; outline: as §1
[4] = organism: Rattus norvegicus; test: Dopa accumulation was evaluated in corpus striatum of male Sprague-Dawley rat; assay type: functional
Outline: (§2)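 Male Sprague-Dawley rats, 200–300 g; drug in saline given sc after NSD 1015 decarboxylase inhibition; Dopa measured by HPLC with electrochemical detection. Dose-response curves from four to six dose levels per substance and brain area; ED50 estimated as the dose giving half-maximal decrease of Dopa level.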

[5] = organism: Rattus norvegicus; test: Dopa accumulation was evaluated in limbic system of male Sprague-Dawley rat; assay type: functional; outline: as §2
[6] = tested on: Rattus norvegicus; test: Motor activity effect in reserpinized rat at 13 umol/kg, sc expressed as accumulation counts 0-30 min after treatment; assay type: functional
[7] = tested on: Rattus norvegicus; test: Level of compound in rat striatum at dose 45 umol/kg administered subcutaneously.; assay type: functional, organism-based
Outline: (§3)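 Female Wistar rats (170–200 g) given 45 μmol/kg ip or sc, killed 60 min later. Striatum, cerebellum and cortex were frozen and homogenised in 0.1 M perchloric acid, purified on Sephadex G10 and analysed by HPLC-ECD. O-methyl metabolite was read at 27% methanol and 750 mV. Values pmol/g tissue, n = 3.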

[8] = tested on: Rattus norvegicus; test: Level of compound in rat intraperitoneally; assay type: functional, organism-based
[9] = tested on: Rattus norvegicus; test: Level of compound 5 in rat cerebellum at dose 45 umol/kg administered intraperitoneally; assay type: functional, organism-based; outline: as §3
[10] = tested on: Rattus norvegicus; test: Level of compound 5 in rat cerebellum at dose 45 umol/kg administered subcutaneously; assay type: functional, organism-based; outline: as §3
[11] = tested on: Rattus norvegicus; test: Level of compound 5 in rat cortex at dose 45 umol/kg administered intraperitoneally; assay type: functional, organism-based; outline: as §3
[12] = tested on: Rattus norvegicus; test: Level of compound 5 in rat cortex at dose 45 umol/kg administered subcutaneously; assay type: functional, organism-based; outline: as §3
[13] = tested on: Rattus norvegicus; test: Level of compound 5 in rat intraperitoneally; assay type: functional, organism-based; outline: as §3
[14] = tested on: Rattus norvegicus; test: Level of compound 5 in rat striatum at dose 45 umol/kg administered subcutaneously; assay type: functional, organism-based; outline: as §3
[15] = tested on: Rattus norvegicus; test: Level of compound in rat cerebellum at dose 45 umol/kg administered intraperitoneally; assay type: functional, organism-based; outline: as §3
[16] = tested on: Rattus norvegicus; test: Level of compound in rat cerebellum at dose 45 umol/kg administered subcutaneously; assay type: functional, organism-based; outline: as §3
[17] = tested on: Rattus norvegicus; test: Level of compound in rat cortex at dose 45 umol/kg administered intraperitoneally; assay type: functional, organism-based; outline: as §3
[18] = tested on: Rattus norvegicus; test: Level of compound in rat cortex at dose 45 umol/kg administered subcutaneously; assay type: functional, organism-based; outline: as §3
[19] = tested on: catechol-O-methyl transferase; test: Michaelis-Menten constant was measured for O-methylation (probably meta) by catechol-O-methyl transferase; assay type: ADME
Outline: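 Crude rat liver COMT (105000g supernatant) at 37°C for 15 min with 0.1–0.00125 mM substrate, S-adenosyl-L-methionine, 10 mM MgCl2 and 50 mM phosphate pH 7.4 (final). Reaction stopped with perchloric acid; O-methyl product measured by HPLC-ECD. Km from Lineweaver-Burk plots, four experiments, each concentration in triplicate.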

[20] = biological target: D(1A) dopamine receptor (Rattus norvegicus, UniProt P18901); test: In vitro affinity against Dopamine receptor D1 using [3H]SCH-23390 radioligand in rat striatal homogenate.
[21] = biological target: D(2) dopamine receptor (Rattus norvegicus, UniProt P61169); test: In vitro affinity against Dopamine receptor D2 using [3H]DP-5,6-ADTN radioligand in rat striatal homogenate.
[22] = tested on: Rattus norvegicus; test: Motor activity effect in reserpinized rat at 50 umol/kg, sc expressed as accumulation counts 0-30 min after treatment; assay type: functional
Outline: (§4)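 Male Sprague-Dawley rats given reserpine 5 mg/kg ip 18 h before; some also given tropolone 50 mg/kg 30 min before. Compound given sc in the neck, or ip where stated. Locomotion recorded by photocell motility meters, one rat per cage, as accumulated counts over 0–30 min, mean ± SEM.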

[23] = tested on: Rattus norvegicus; test: Motor activity effect in reserpinized rat with tropolone pretreatment at 5 umol/kg, sc expressed as accumulation counts 0-30 min after treatment; assay type: functional; outline: as §4
[24] = tested on: Rattus norvegicus; test: Level of compound in rat striatum in the absence of tropolone at dose 40 umol/kg; assay type: functional, organism-based
Outline: (§5)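 Female Wistar rats (170–200 g), compound sc in saline (1 mL/kg), killed 60 min later, with or without tropolone (50 mg/kg ip) before dosing. Striatum, cerebellum and cortex were extracted in perchloric acid, cleaned on Sephadex G10 and analysed by HPLC-ECD (pH 4.0, 15% methanol, 600 mV). Recovery-corrected, n = 3.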

[25] = tested on: Rattus norvegicus; test: Level of compound in rat striatum by pretreatment of tropolone (50 mg/kg, ip, 30min) at dose 40 umol/kg; assay type: functional, organism-based; outline: as §5
[26] = tested on: Rattus norvegicus; test: Level of compound in rat cortex in the absence of tropolone at dose 40 umol/kg; assay type: functional, organism-based; outline: as §5
[27] = tested on: Rattus norvegicus; test: Level of compound in rat cortex in the absence of tropolone at dose 8 umol/kg; assay type: functional, organism-based; outline: as §5
[28] = tested on: Rattus norvegicus; test: Level of compound in rat striatum at dose 40 umol/kg; assay type: functional, organism-based; outline: as §5
[29] = tested on: Rattus norvegicus; test: Level of compound in rat striatum at dose 8 umol/kg; assay type: functional, organism-based; outline: as §5
[30] = tested on: Rattus norvegicus; test: Level of compound in rat striatum by pretreatment of tropolone (50 mg/kg, ip, 30min) at dose 8 umol/kg; assay type: functional, organism-based; outline: as §5
[31] = tested on: Rattus norvegicus; test: Level of compound in rat cerebellum at dose 40 umol/kg; assay type: functional, organism-based; outline: as §5
[32] = tested on: Rattus norvegicus; test: Level of compound in rat cerebellum at dose 8 umol/kg; assay type: functional, organism-based; outline: as §5
[33] = tested on: Rattus norvegicus; test: Level of compound in rat cerebellum by pretreatment of tropolone (50 mg/kg, ip, 30min) at dose 8 umol/kg; assay type: functional, organism-based; outline: as §5
[34] = tested on: Rattus norvegicus; test: Level of compound in rat cerebellum in the absence of tropolone at dose 40 umol/kg; assay type: functional, organism-based; outline: as §5
[35] = tested on: Rattus norvegicus; test: Level of compound in rat cerebellum in the absence of tropolone at dose 8 umol/kg; assay type: functional, organism-based; outline: as §5
[36] = tested on: Rattus norvegicus; test: Level of compound in rat cortex at dose 40 umol/kg; assay type: functional, organism-based; outline: as §5
[37] = tested on: Rattus norvegicus; test: Level of compound in rat cortex at dose 8 umol/kg; assay type: functional, organism-based; outline: as §5
[38] = tested on: Rattus norvegicus; test: Level of compound in rat cortex by pretreatment of tropolone (50 mg/kg, ip, 30min) at dose 40 umol/kg; assay type: functional, organism-based; outline: as §5
[39] = tested on: Rattus norvegicus; test: Level of compound in rat cortex by pretreatment of tropolone (50 mg/kg, ip, 30min) at dose 8 umol/kg; assay type: functional, organism-based; outline: as §5
[40] = organism: Rattus norvegicus; test: Maximal cAMP production in rat striatal homogenates.; assay type: functional
Outline: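 cAMP formation in rat striatal homogenates was read with an automated adenylate cyclase assay.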

[41] = Ratio of Vmax/Km was measured; assay type: ADME
Outline: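 Crude COMT from rat liver (KCl homogenate, 105000g supernatant). Incubated at 37 °C in 50 mM phosphate buffer pH 7.4 with 10 mM MgCl2, S-adenosyl-L-methionine ([…] as printed), and substrate at 0.1–0.00125 mM (final concentrations), 15 min. Stopped with perchloric acid; the O-methylated product was measured by HPLC-electrochemical detection. Km and Vmax from Lineweaver-Burk plots of four experiments, each concentration run in triplicate.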

[42] = tested on: Rattus norvegicus; test: Level of compound in rat cerebellum by pretreatment of tropolone (50 mg/kg, ip, 30min) at dose 40 umol/kg; assay type: functional, organism-based; outline: as §5
[43] = tested on: Rattus norvegicus; test: Motor activity effect in reserpinized rat with tropolone pretreatment at 50 umol/kg, ip expressed as accumulation counts 0-30 min after treatment; assay type: functional; outline: as §4
[44] = tested on: Rattus norvegicus; test: Motor activity effect in reserpinized rat at 213 umol/kg, sc expressed as accumulation counts 0-30 min after treatment; assay type: functional
[45] = tested on: Rattus norvegicus; test: Motor activity effect in reserpinized rat with tropolone pretreatment at 10 umol/kg, ip expressed as accumulation counts 0-30 min after treatment; assay type: functional; outline: as §4
[46] = tested on: Rattus norvegicus; test: Level of compound in rat striatum at dose 45 umol/kg administered subcutaneously; assay type: functional, organism-based; outline: as §3
[47] = organism: Rattus norvegicus; test: Dopa accumulation was evaluated in limbic system of male Sprague-Dawley rat.; assay type: functional; outline: as §2
[48] = organism: Rattus norvegicus; test: Dopa accumulation was evaluated in corpus striatum of male Sprague-Dawley rat.; assay type: functional; outline: as §2

Chain of D(1A) dopamine receptor (P18901 whole entry): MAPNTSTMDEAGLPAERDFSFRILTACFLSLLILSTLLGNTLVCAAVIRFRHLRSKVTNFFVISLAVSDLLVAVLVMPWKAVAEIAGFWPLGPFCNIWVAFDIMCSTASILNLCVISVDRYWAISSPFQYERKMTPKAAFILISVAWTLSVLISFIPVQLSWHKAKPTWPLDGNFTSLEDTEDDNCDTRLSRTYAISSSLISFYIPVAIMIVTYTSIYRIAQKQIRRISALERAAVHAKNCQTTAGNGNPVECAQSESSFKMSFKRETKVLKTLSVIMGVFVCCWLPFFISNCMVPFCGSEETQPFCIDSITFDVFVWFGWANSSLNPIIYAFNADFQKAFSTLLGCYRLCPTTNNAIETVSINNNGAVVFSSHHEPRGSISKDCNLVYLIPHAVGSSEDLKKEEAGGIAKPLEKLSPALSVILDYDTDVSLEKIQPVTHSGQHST
Chain of D(2) dopamine receptor (P61169 whole entry): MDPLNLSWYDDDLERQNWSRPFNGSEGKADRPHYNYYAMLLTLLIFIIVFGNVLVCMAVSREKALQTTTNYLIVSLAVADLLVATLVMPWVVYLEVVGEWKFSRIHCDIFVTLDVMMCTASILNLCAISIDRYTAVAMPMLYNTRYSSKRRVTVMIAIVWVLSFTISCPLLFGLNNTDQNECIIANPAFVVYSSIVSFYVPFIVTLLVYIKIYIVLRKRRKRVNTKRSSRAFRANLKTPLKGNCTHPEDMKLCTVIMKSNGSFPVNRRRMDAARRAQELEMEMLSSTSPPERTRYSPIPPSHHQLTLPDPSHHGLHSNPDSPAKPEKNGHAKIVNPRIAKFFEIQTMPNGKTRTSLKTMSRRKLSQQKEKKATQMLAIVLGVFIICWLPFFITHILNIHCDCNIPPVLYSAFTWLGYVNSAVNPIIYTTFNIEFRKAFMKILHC

NCCc1ccc(O)c(O)c1 [DOPAMINE]
Km [1]: 7.8 µM

CCCN1CCC[C@H](c2cccc(O)c2)C1
Control [2]: 50% | Control [3]: 32% | ED50 [4]: 1.3 µmol/kg | ED50 [5]: 1 µmol/kg | Motor activity [6]: 78 | Level [7]: 17600 pmol/g | Level [8]: 7040 pmol/g | Level [9]: 98 pmol/g | Level [10]: 114 pmol/g | Level [11]: 243 pmol/g | Level [12]: 211 pmol/g | Level [13]: 151 pmol/g | Level [14]: 93 pmol/g | Level [15]: 4910 pmol/g | Level [16]: 15200 pmol/g | Level [17]: 7410 pmol/g | Level [18]: 18300 pmol/g

CCCN1CCC[C@H](c2ccc(O)c(O)c2)C1
Km [1]: 65 µM | Km [19]: 121 µM | Ki [20]: 57.8 µM | Ki [21]: 11 nM | Control [2]: 65% | Control [3]: 49% | ED50 [4]: 7 µmol/kg | ED50 [5]: 6.2 µmol/kg | Motor activity [22]: 24 | Motor activity [23]: 20 | Level [24]: 112 pmol/g | Level [25]: 5850 pmol/g | Level [26]: 227 pmol/g | Level [27]: 18 pmol/g | Level [28]: 6000 pmol/g | Level [29]: 1620 pmol/g | Level [30]: 1380 pmol/g | Level [31]: 4340 pmol/g | Level [32]: 1550 pmol/g | Level [33]: 1910 pmol/g | Level [34]: 150 pmol/g | Level [35]: 22 pmol/g | Level [36]: 9540 pmol/g | Level [37]: 2750 pmol/g | Level [38]: 8470 pmol/g | Level [39]: 2050 pmol/g | Production (pM (mg of protein)-1) [40]: 46 | Ratio [41]: 346 | Level [42]: 7200 pmol/g

CCCN1CCC[C@@H](c2cccc(O)c2)C1 [PRECLAMOL]
Control [2]: 118% | Control [3]: 123% | ED50 [4]: 1.7 µmol/kg | ED50 [5]: 0.8 µmol/kg | Motor activity [43]: 77 | Motor activity [44]: 12 | Motor activity [45]: 23 | Level [8]: 5380 pmol/g | Level [46]: 20300 pmol/g | Level [9]: 104 pmol/g | Level [10]: 174 pmol/g | Level [11]: 280 pmol/g | Level [12]: 243 pmol/g | Level [13]: 174 pmol/g | Level [14]: 89 pmol/g | Level [15]: 3430 pmol/g | Level [16]: 16100 pmol/g | Level [17]: 5790 pmol/g | Level [18]: 21100 pmol/g

CCCN1CCC[C@@H](c2ccc(O)c(O)c2)C1
Km [1]: 21 µM | Km [19]: 77 µM | Ki [20]: 13.5 µM | Ki [21]: 12 nM | Control [2]: 83% | Control [3]: 65% | ED50 [47]: 8.5 µmol/kg | Motor activity [22]: 78 | Motor activity [23]: 69 | Level [24]: 61 pmol/g | Level [25]: 9720 pmol/g | Level [26]: 167 pmol/g | Level [27]: 16 pmol/g | Level [28]: 10300 pmol/g | Level [29]: 2330 pmol/g | Level [30]: 2540 pmol/g | Level [31]: 9160 pmol/g | Level [32]: 2020 pmol/g | Level [33]: 2290 pmol/g | Level [34]: 63 pmol/g | Level [35]: 10 pmol/g | Level [36]: 17000 pmol/g | Level [37]: 3410 pmol/g | Level [38]: 13200 pmol/g | Level [39]: 3250 pmol/g | Production (pM (mg of protein)-1) [40]: 138 | Ratio [41]: 485 | ED50 [48]: 8.2 µmol/kg | Level [42]: 9330 pmol/g
